Data: ChEMBL document CHEMBL1135469, “Design, synthesis, and antiproliferative activity of some new pyrazole-fused amino derivatives of the pyranoxanthenone, pyranothioxanthenone, and pyranoacridone ring systems: a new class of cytotoxic agents” (J Med Chem, 2002)

How the values were obtained:
A549 [1] = experiment: In vitro cytotoxic activity against human lung A549 cell line ( standard deviation in parenthesis); type: functional, cell-based
Procedure, shortened: (§1)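 MTT assay on human tumour cells grown in DMEM with 10% FBS, penicillin and streptomycin at 37 °C, 5% CO2. About 5000 cells/well were seeded, and compounds diluted with DMSO were added after 24 h. After 48 h exposure, 1 mg/mL MTT (final) was added for 4 h. Formazan was dissolved in 2-propanol and read at 550 nm (reference 690 nm).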

Calf thymus DNA = experiment: In vitro inhibition of calf thymus DNA/ethidium bromide complex formation.; type: nucleic-acid assay
Procedure, shortened: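 Ethidium displacement: compounds added to 5 mM Tris-HCl/0.5 mM EDTA buffer, pH 8, containing calf thymus DNA (1 µg/mL) and ethidium bromide (1 µg/mL). EC50 is the concentration halving DNA/ethidium complex fluorescence. Mean of two experiments.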

HT-29 [2] = experiment: In vitro cytotoxic activity against human colon HT-29 cell line ( standard deviation in parenthesis); type: functional, cell-based
Procedure, shortened: (§2)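 MTT assay on human cells grown in DMEM with 10% FBS and penicillin/streptomycin at 37 °C, 5% CO2. About 5000 cells/well; compounds diluted with DMSO are added after 24 h for 48 h. Then 1 mg/mL MTT (final) in serum-free, phenol-red-free RPMI for 4 h. Formazan dissolved in 2-propanol, OD 550 nm (ref 690 nm).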

MDA-MB-231 [3] = experiment: In vitro cytotoxic activity against human breast MDA-MB-231 cell line ( standard deviation in parenthesis); type: functional, cell-based; procedure, shortened: as §2
HRT-18 cell line [4] = experiment: In vitro inhibition of HRT-18 (human colon) cell proliferation.; type: functional, cell-based; procedure, shortened: as §2
L1210 = experiment: In vitro cytotoxic activity against murine leukemia cell line L1210; type: functional, cell-based; details: Mus musculus
HT-29 [5] = experiment: In vitro cytotoxic activity against human colon HT-29 cell line; type: functional, cell-based; procedure, shortened: as §2
A549 [6] = experiment: In vitro cytotoxic activity against human lung A549 cell line; type: functional, cell-based; procedure, shortened: as §2
HCT-116 [7] = experiment: In vitro cytotoxic activity against human colon HCT116 cell line; type: functional, cell-based; procedure, shortened: as §2
MDA-MB-231 [8] = experiment: In vitro cytotoxic activity against human breast MDA-MB-231 cell line; type: functional, cell-based; procedure, shortened: as §2
HRT-18 cell line [9] = experiment: In vitro cytotoxic activity against human colon […] cell line ( standard deviation in parenthesis); type: functional, cell-based; procedure, shortened: as §2
HCT-116 [10] = experiment: In vitro cytotoxic activity against human colon HCT116 cell line ( standard deviation in parenthesis); type: functional, cell-based; procedure, shortened: as §2
A549 [11] = experiment: In vitro cytotoxic activity against human lung A549 cell line); type: functional, cell-based; procedure, shortened: as §1
HRT-18 cell line [12] = experiment: In vitro cytotoxic activity against human colon HRT-18 cell line; type: functional, cell-based; procedure, shortened: as §1

Compound | IC50 (A549 [1]) | EC50 (Calf thymus DNA) | IC50 (HT-29 [2]) | IC50 (MDA-MB-231 [3]) | IC50 (HRT-18 cell line [4]) | IC50 (L1210) | IC50 (HT-29 [5]) | IC50 (A549 [6]) | IC50 (HCT-116 [7]) | IC50 (MDA-MB-231 [8]) | IC50 (HRT-18 cell line [9]) | IC50 (HCT-116 [10]) | IC50 (A549 [11]) | IC50 (HRT-18 cell line [12])
Cc1c2ccncc2c(C)c2c1[nH]c1ccccc12 [ELLIPTECINE] | 10 µM | 22.2 µM | 15 µM | 2.3 µM | – | – | – | – | – | – | – | – | – | –
CC1(C)C=Cc2c(cc3c4c(nn3CCO)-c3ccccc3Oc24)O1 | – | – | – | – | 4 µM | > 10 µM | 12 µM | > 100 µM | 28 µM | 100 µM | – | – | – | –
CCN(CC)CCn1nc2c3c(c4c(cc31)OC(C)(C)C=C4)Oc1c(OC)cccc1-2 | – | 273 µM | – | – | 30 µM | 9.9 µM | 9 µM | 33 µM | 41 µM | 11 µM | – | – | – | –
CC1(C)C=Cc2c(cc3c4c(nn3CCOS(C)(=O)=O)-c3ccccc3Sc24)O1 | – | > 500 µM | 45 µM | > 100 µM | – | 15 µM | – | – | – | – | 30 µM | 44 µM | – | –
CN1c2ccccc2-c2nn(CCOS(C)(=O)=O)c3cc4c(c1c23)C=CC(C)(C)O4 | – | – | 20 µM | – | – | 2.5 µM | – | – | – | – | – | 49 µM | – | –
CCN(CC)CCn1nc2c3c(c4c(cc31)OC(C)(C)C=C4)Oc1ccccc1-2 | – | – | – | – | 5 µM | 9.1 µM | 9 µM | 10 µM | 40 µM | 9 µM | – | – | – | –
CC1(C)C=Cc2c(cc3c4c(nn3CCOS(C)(=O)=O)-c3ccccc3Oc24)O1 | – | – | 24 µM | 53 µM | – | 31.9 µM | – | > 100 µM | – | – | 22 µM | 33 µM | – | –
COc1cccc2c1Oc1c3c(cc4c1c-2nn4CCN1CCCC1)OC(C)(C)C=C3 | – | 71.7 µM | – | – | 60 µM | 10.6 µM | 8 µM | 33 µM | 43 µM | 11 µM | – | – | – | –
CN(C)CCn1nc2c3c(c4c(cc31)OC(C)(C)C=C4)Oc1ccccc1-2 | – | 431 µM | – | – | 50 µM | 9.8 µM | 18 µM | 32 µM | 54 µM | 50 µM | – | – | – | –
COc1cc2c(c3c1c(=O)c1ccccc1n3C)C=CC(C)(C)O2 [ACRONINE] | – | 270 µM | – | – | – | – | > 100 µM | – | > 100 µM | – | – | – | > 100 µM | > 100 µM
O=C1c2c(O)ccc(O)c2C(=O)c2c(NCCNCCO)ccc(NCCNCCO)c21 [MITOXANTRONE] | – | 3.4 µM | – | 1 µM | – | – | – | – | – | – | – | – | – | –
COc1cccc2c1Oc1c3c(cc4c1c-2nn4CCN(C)C)OC(C)(C)C=C3 | – | 150 µM | – | – | 17 µM | 14.6 µM | 9 µM | 50 µM | 51 µM | 48 µM | – | – | – | –
CC1(C)C=Cc2c(cc3c4c(nn3CCN3CCCC3)-c3ccccc3Oc24)O1 | – | – | – | – | 30 µM | 8.3 µM | 9 µM | 27 µM | 42 µM | 12 µM | – | – | – | –
COc1cccc2c1Oc1c3c(cc4c1c-2nn4CCOS(C)(=O)=O)OC(C)(C)C=C3 | – | – | – | – | – | 26.7 µM | – | – | – | – | – | – | – | –
CC1(C)C=Cc2c(cc3c4c(nn3CCN3CCCCC3)-c3ccccc3Oc24)O1 | – | – | – | – | 10 µM | 10.1 µM | 6.5 µM | 15 µM | 20 µM | 20 µM | – | – | – | –
COc1cccc2c1Oc1c3c(cc4c1c-2nn4CCO)OC(C)(C)C=C3 | – | 274 µM | – | – | > 100 µM | > 10 µM | > 100 µM | > 100 µM | 64 µM | > 100 µM | – | – | – | –
COc1ccc2c(c1)-c1nn(CCOS(C)(=O)=O)c3cc4c(c(c13)N2C)C=CC(C)(C)O4 | – | – | 18 µM | 12 µM | – | 0.4 µM | – | > 100 µM | – | – | – | 12 µM | – | –
COc1cccc2c1Oc1c3c(cc4c1c-2nn4CCN1CCCCC1)OC(C)(C)C=C3 | – | 290 µM | – | – | 12 µM | 16.5 µM | 6 µM | 31 µM | 54 µM | 37 µM | – | – | – | –
